Results as given in ChEMBL document CHEMBL1147379, “Antineoplastic agents, 256. Cell growth inhibitory isocarbostyrils from Hymenocallis” (1993).
Converted amounts (≈) assume the structure as drawn.

What was measured:
Type in all cases: functional
RPMI-8226 = assay: Growth inhibition of human RPMI8226 cells
Outline: (§1)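 NCI 60-human-tumour-cell-line primary in vitro screen. Each compound was tested eight separate times across three concentration ranges with upper limits of 10⁻⁴, 10⁻⁵ and 10⁻⁶ M. Each range used five 10-fold dilutions. GI₅₀, TGI and LC₅₀ were calculated from the concentration-response curves for each cell line, and averaged mean-graph values were constructed from them.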

NCI-H226 = assay: Growth inhibition of human NCI-H226 cells; outline: as §1
DMS-114 = assay: Growth inhibition of human DMS114 cells; outline: as §1
SF-539 = assay: Growth inhibition of human SF539 cells; outline: as §1
[1] = Growth inhibition of human LXFL529 cells; outline: as §1
KM-20L2 = assay: Growth inhibition of human KM20L2 cells; outline: as §1
SNB-78 = assay: Growth inhibition of human SNB78 cells
Outline: (§2)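 NCI 60-human-tumour-line in vitro primary screen. Each compound tested eight separate times over three concentration ranges (upper limits 10⁻⁴, 10⁻⁵ and 10⁻⁶ M), each range as five 10-fold dilutions. GI₅₀ (also TGI and LC₅₀) derived from the concentration-response curves, reported as averaged values per cell line (negative log₁₀).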

HT-29 = assay: Growth inhibition of human HT-29 cells; outline: as §1
SW-620 = assay: Growth inhibition of human SW620 cells; outline: as §2
HOP-18 = assay: Growth inhibition of human HOP18 cells; outline: as §1
HCT-15 = assay: Growth inhibition of human HCT15 cells; outline: as §1
UO-31 = assay: Growth inhibition of human UO31 cells; outline: as §2
RXF 393 = assay: Growth inhibition of human RXF393 cells; outline: as §1
P388 = assay: Growth inhibition of mouse P388 cells; settings: read-out: ED50 (the source's name)
U-251 = assay: Growth inhibition of human U251 cells; outline: as §2
NCI-H460 = assay: Growth inhibition of human NCI-H460 cells; outline: as §1
HOP-62 = assay: Growth inhibition of human HOP62 cells; outline: as §1
HCT-116 = assay: Growth inhibition of human HCT116 cells; outline: as §1
K562 = assay: Growth inhibition of human K562 cells; outline: as §1
OVCAR-3 = assay: Growth inhibition of human OVCAR-3 cells; outline: as §1
M14 = assay: Growth inhibition of human M14 cells; outline: as §1
SF-295 = assay: Growth inhibition of human SF295 cells; outline: as §1
SK-MEL-28 = assay: Growth inhibition of human SK-MEL-28 cells; outline: as §1
UACC-257 = assay: Growth inhibition of human UACC257 cells; outline: as §2
COLO 205 = assay: Growth inhibition of human COLO205 cells; outline: as §1
EKVX = assay: Growth inhibition of human EKVX cells; outline: as §1
SNB-19 = assay: Growth inhibition of human SNB19 cells; outline: as §1
NCI-H522 = assay: Growth inhibition of human NCI-H522 cells; outline: as §1
SF-268 = assay: Growth inhibition of human SF268 cells; outline: as §1
A549 = assay: Growth inhibition of human A549 cells; outline: as §1
DMS-273 = assay: Growth inhibition of human DMS273 cells; outline: as §1
[2] = read-out: pLC50 (the source's name) (converted)

## O=C1N[C@H]2[C@H](O)[C@H](O)[C@@H](O)C[C@@H]2c2cc3c(cc21)OCO3
RPMI-8226
  GI50: 95.5 nM
RPMI-8226; [2]
  CC50: > 100000 nM
RPMI-8226; read-out: pTGI (converted)
  TGI: 776 nM
NCI-H226
  GI50: 151 nM
NCI-H226; [2]
  CC50: 8710 nM
NCI-H226; read-out: pTGI (converted)
  TGI: 759 nM
DMS-114
  GI50: 50.1 nM
DMS-114; [2]
  CC50: 14100 nM
DMS-114; read-out: pTGI (converted)
  TGI: 513 nM
SF-539
  GI50: 60.3 nM
SF-539; [2]
  CC50: 1410 nM
SF-539; read-out: pTGI (converted)
  TGI: 282 nM
[1]; LXFL 529
  GI50: 46.8 nM
[1]; LXFL 529, read-out: pLC50 (the source's name) (converted)
  CC50: 26900 nM
[1]; LXFL 529, read-out: pTGI (converted)
  TGI: 708 nM
KM-20L2
  GI50: 51.3 nM
KM-20L2; [2]
  CC50: 66100 nM
KM-20L2; read-out: pTGI (converted)
  TGI: 912 nM
SNB-78
  GI50: 87.1 nM
SNB-78; [2]
  CC50: 83200 nM
SNB-78; read-out: pTGI (converted)
  TGI: 912 nM
HT-29
  GI50: 61.7 nM
HT-29; [2]
  CC50: > 100000 nM
HT-29; read-out: pTGI (converted)
  TGI: 813 nM
SW-620
  GI50: 64.6 nM
SW-620; [2]
  CC50: > 100000 nM
SW-620; read-out: pTGI (converted)
  TGI: 2400 nM
HOP-18
  GI50: 158 nM
HOP-18; [2]
  CC50: 79400 nM
HOP-18; read-out: pTGI (converted)
  TGI: 1700 nM
HCT-15
  GI50: 85.1 nM
HCT-15; [2]
  CC50: 85100 nM
HCT-15; read-out: pTGI (converted)
  TGI: 1200 nM
UO-31
  GI50: 100 nM
UO-31; [2]
  CC50: 44700 nM
UO-31; read-out: pTGI (converted)
  TGI: 955 nM
RXF 393
  GI50: 72.4 nM
RXF 393; [2]
  CC50: 2510 nM
RXF 393; read-out: pTGI (converted)
  TGI: 417 nM
P388
  EC50: 0.02 µg/mL (≈ 0.0682 µM)
U-251
  GI50: 47.9 nM
U-251; [2]
  CC50: 37200 nM
U-251; read-out: pTGI (converted)
  TGI: 1290 nM
NCI-H460
  GI50: 38.9 nM
NCI-H460; [2]
  CC50: 52500 nM
NCI-H460; read-out: pTGI (converted)
  TGI: 813 nM
HOP-62
  GI50: 64.6 nM
HOP-62; [2]
  CC50: 10000 nM
HOP-62; read-out: pTGI (converted)
  TGI: 501 nM
HCT-116
  GI50: 33.1 nM
HCT-116; [2]
  CC50: 24000 nM
HCT-116; read-out: pTGI (converted)
  TGI: 398 nM
K562
  GI50: 46.8 nM
K562; [2]
  CC50: > 100000 nM
K562; read-out: pTGI (converted)
  TGI: 1100 nM
OVCAR-3
  GI50: 83.2 nM
OVCAR-3; [2]
  CC50: 45700 nM
OVCAR-3; read-out: pTGI (converted)
  TGI: 501 nM
M14
  GI50: 64.6 nM
M14; [2]
  CC50: 1700 nM
M14; read-out: pTGI (converted)
  TGI: 347 nM
SF-295
  GI50: 141 nM
SF-295; [2]
  CC50: 41700 nM
SF-295; read-out: pTGI (converted)
  TGI: 912 nM
SK-MEL-28
  GI50: 81.3 nM
SK-MEL-28; [2]
  CC50: 44700 nM
SK-MEL-28; read-out: pTGI (converted)
  TGI: 646 nM
UACC-257
  GI50: 141 nM
UACC-257; [2]
  CC50: 45700 nM
UACC-257; read-out: pTGI (converted)
  TGI: 1820 nM
COLO 205
  GI50: 53.7 nM
COLO 205; [2]
  CC50: 457 nM
COLO 205; read-out: pTGI (converted)
  TGI: 200 nM
EKVX
  GI50: 331 nM
EKVX; [2]
  CC50: 81300 nM
EKVX; read-out: pTGI (converted)
  TGI: 3720 nM
SNB-19
  GI50: 41.7 nM
SNB-19; [2]
  CC50: 93300 nM
SNB-19; read-out: pTGI (converted)
  TGI: 1000 nM
NCI-H522
  GI50: 37.1 nM
NCI-H522; [2]
  CC50: 3800 nM
NCI-H522; read-out: pTGI (converted)
  TGI: 240 nM
SF-268
  GI50: 70.8 nM
SF-268; [2]
  CC50: 63100 nM
SF-268; read-out: pTGI (converted)
  TGI: 1510 nM
A549
  GI50: 100 nM
A549; [2]
  CC50: > 100000 nM
A549; read-out: pTGI (converted)
  TGI: 1290 nM
DMS-273
  GI50: 61.7 nM
